From ChEMBL document CHEMBL5335840, “Stereoselective synthesis and antiproliferative activity of allo-gibberic acid-based 1,3-aminoalcohol regioisomers” (RSC Med Chem, 2024)
pIC50: −log10 of the molar value.

Key:
HeLa = assay: Antiproliferative activity against human HeLa cells assessed as inhibition of cell growth incubated for 72 hrs by MTT assay; assay type: functional, cell-based
Outline: (§1)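 Cells kept in Eagle's MEM with 10% FBS, 1% non-essential amino acids and 1% antibiotic-antimycotic at 37 °C, 5% CO2. Seeded at 5000 cells per well and incubated overnight before compound addition. Growth inhibition tested at 10 and 30 μM, IC50 from 1.0–30.0 μM (four concentrations). MTT added for 4 h, formazan dissolved in DMSO, absorbance read at 545 nm. Untreated control, two experiments of five wells.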

MDA-MB-231 = assay: Antiproliferative activity against human MDA-MB-231 cells assessed as inhibition of cell growth incubated for 72 hrs by MTT assay; assay type: functional, cell-based; conditions: MDA-MB-231, 72 h; outline: as §1
MCF7 = assay: Antiproliferative activity against human MCF7 cells assessed as inhibition of cell growth incubated for 72 hrs by MTT assay; assay type: functional, cell-based; conditions: MCF7, 72 h; outline: as §1
[1] = Cytotoxicity against mouse NIH/3T3 cells assessed as inhibition of cell growth incubated for 72 hrs by MTT assay; assay type: toxicity, cell-based, NIH3T3; outline: as §1
SiHa = assay: Antiproliferative activity against human SiHa cells assessed as inhibition of cell growth incubated for 72 hrs by MTT assay; assay type: functional, cell-based; outline: as §1
A2780 = assay: Antiproliferative activity against human A2780 cells assessed as inhibition of cell growth incubated for 72 hrs by MTT assay; assay type: functional, cell-based; conditions: A2780, 72 h; outline: as §1

Row | pIC50 (HeLa) | pIC50 (MDA-MB-231) | pIC50 (MCF7) | pIC50 (A2780) | Compound | IC50 at 72 h [1] [µM] | pIC50 (SiHa)
1 | 4.68 | 4.98 | 5.46 |  | CCOC(=O)[C@H]1c2c(C)cccc2[C@H]2CC[C@@]3(CO)C[C@]21C[C@@H]3N[C@@H](C)c1cccc2ccccc12 | 6.02 | 4.65
2 | 4.73 | 4.71 | 5.15 | 5.34 | CCOC(=O)[C@H]1c2c(C)cccc2[C@H]2CC[C@@]3(CO)C[C@]21C[C@@H]3N[C@H](C)c1cccc2ccccc12 | 14.5 | 4.64
3 | 5.30 | 5.19 | 5.41 | 5.29 | CCOC(=O)[C@H]1c2c(C)cccc2[C@H]2CC[C@@]3(CO)C[C@]21C[C@@H]3NCc1cc(Br)ccc1O | 19.7 | 4.66
4 | 5.33 | 5.30 | 5.62 | 5.27 | CCOC(=O)[C@H]1c2c(C)cccc2[C@H]2CC[C@@]3(CNCc4cc(Br)ccc4O)C[C@]21C[C@H]3O | 13 | 4.69
5 | 5.29 |  | 5.44 |  | CCOC(=O)[C@H]1c2c(C)cccc2[C@H]2CC[C@@]3(CN[C@@H](C)c4ccc5ccccc5c4)C[C@]21C[C@H]3O | 4.62 | 5.36
6 | 4.73 | 5.11 | 5.36 |  | CCOC(=O)[C@H]1c2c(C)cccc2[C@H]2CC[C@@]3(CNCc4ccc(F)cc4)C[C@]21C[C@H]3O | 15.2 | 5.08
7 | 4.89 | 5.19 | 5.39 | 4.86 | CCOC(=O)[C@H]1c2c(C)cccc2[C@H]2CC[C@@]3(CNCc4ccc(OC)cc4)C[C@]21C[C@H]3O | 14.7 | 4.75
8 | 5.40 | 5.33 | 5.50 | 5.34 | CCOC(=O)[C@H]1c2c(C)cccc2[C@H]2CC[C@@]3(CO)C[C@]21C[C@@H]3NCCc1c[nH]c2ccccc12 | 13 | 5.39
9 | 5.36 | 5.36 |  | 5.36 | CCOC(=O)[C@H]1c2c(C)cccc2[C@H]2CC[C@]3(O)C[C@@]21C[C@]3(O)CN[C@@H](C)c1cccc2ccccc12 | 4.38 | 5.36
